# Laboratory results taken from ChEMBL document CHEMBL1139993, “Synthesis of sialic acid derivatives as ligands for the myelin-associated glycoprotein (MAG)” (Bioorg Med Chem, 2007).
# Target: T1, Myelin-associated glycoprotein (Homo sapiens) (UniProt P20916)
# T1 sequence (whole entry): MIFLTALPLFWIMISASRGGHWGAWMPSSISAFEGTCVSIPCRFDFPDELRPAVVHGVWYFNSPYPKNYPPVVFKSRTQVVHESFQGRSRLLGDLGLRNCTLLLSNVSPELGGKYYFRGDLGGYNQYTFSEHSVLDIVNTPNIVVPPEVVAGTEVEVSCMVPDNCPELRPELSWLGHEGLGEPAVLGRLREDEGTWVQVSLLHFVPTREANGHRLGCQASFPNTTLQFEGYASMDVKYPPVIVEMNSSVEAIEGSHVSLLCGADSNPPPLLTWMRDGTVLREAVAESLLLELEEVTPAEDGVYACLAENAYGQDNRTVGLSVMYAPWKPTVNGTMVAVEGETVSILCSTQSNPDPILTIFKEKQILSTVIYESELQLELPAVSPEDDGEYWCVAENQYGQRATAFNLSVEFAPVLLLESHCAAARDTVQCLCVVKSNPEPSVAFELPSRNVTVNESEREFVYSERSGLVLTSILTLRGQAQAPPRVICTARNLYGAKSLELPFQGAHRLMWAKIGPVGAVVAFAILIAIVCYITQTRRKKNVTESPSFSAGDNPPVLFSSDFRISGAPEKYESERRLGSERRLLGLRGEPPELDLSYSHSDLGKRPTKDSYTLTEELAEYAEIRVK
# Experiment: Inhibition of MAG N-terminal three domains expressed in CHO cells at 20 mM
row,inhibition [%],Structure (SMILES)
1,< 50,CC(=O)N[C@H]1[C@H]([C@@H](O)[C@H](O)CO)O[C@](OCc2ccccc2)(C(=O)O)C[C@@H]1O

# Target: T1, Myelin-associated glycoprotein (Homo sapiens)
# Experiment: Inhibition of MAG N-terminal three domains expressed in CHO cells relative to Gal-beta-(1-3)-GalNAc-OSE
# Format: cell-based
# Summary of the method: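 Fc-MAG_d1–3 fusion (N-terminal three MAG domains plus human IgG Fc) was expressed in CHO cells and protein A-agarose purified, then precomplexed with alkaline phosphatase-labelled anti-Fc antibody. It was added to plates with immobilized Neu5Ac plus inhibitor, incubated overnight at 4 °C, and washed. Bound protein was read as initial rate of fluorescein release from fluorescein diphosphate. IC50 was taken from at least eight concentrations.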
row,Structure (SMILES),Activity
1,CC(=O)N[C@H]1[C@H]([C@@H](O)[C@H](O)CN=[N+]=[N-])O[C@@](OCc2ccccc2)(C(=O)O)C[C@@H]1O,0.05
2,CC(=O)N[C@H]1[C@H]([C@@H](O)[C@H](O)CO)O[C@@](OCc2ccccc2)(C(=O)O)C[C@@H]1O,0.62
3,CC(=O)N[C@H]1[C@@H]([C@H](O)[C@H](O)CNC(=O)c2ccccc2-c2ccccc2)O[C@@](OCc2ccccc2)(C(=O)O)C[C@@H]1O,75
4,CCCCCCCCCC(=O)NC[C@@H](O)[C@H](O)[C@@H]1O[C@@](OCc2ccccc2)(C(=O)O)C[C@H](O)[C@H]1NC(C)=O,12
5,CC(=O)N[C@H]1[C@H]([C@@H](O)[C@H](O)COCc2ccccc2)O[C@@](OCc2ccccc2)(C(=O)O)C[C@@H]1O,2.8
6,CCCCCC(=O)NC[C@@H](O)[C@H](O)[C@@H]1O[C@@](OCc2ccccc2)(C(=O)O)C[C@H](O)[C@H]1NC(C)=O,12
7,CC(=O)N[C@H]1[C@H]([C@@H](O)[C@H](O)CNC(=O)c2cc(=O)[nH]c(=O)[nH]2)O[C@@](OCc2ccccc2)(C(=O)O)C[C@@H]1O,6.7

# Second part, the molecule after the results:
row,Activity,Structure (SMILES)
1,690,CC(=O)N[C@H]1[C@H]([C@@H](O)[C@H](O)CNC(=O)c2ccccc2)O[C@@](OCc2ccccc2)(C(=O)O)C[C@@H]1O
2,1070,CC(=O)N[C@H]1[C@H]([C@@H](O)[C@H](O)CNC(=O)c2ccc(Cl)cc2)O[C@@](OCc2ccccc2)(C(=O)O)C[C@@H]1O
3,483,CC(=O)N[C@H]1[C@H]([C@@H](O)[C@H](O)CNC(=O)c2cccc(Cl)c2)O[C@@](OCc2ccccc2)(C(=O)O)C[C@@H]1O
4,690,CC(=O)N[C@H]1[C@H]([C@@H](O)[C@H](O)CNC(=O)c2ccc(Cl)c(Cl)c2)O[C@@](OCc2ccccc2)(C(=O)O)C[C@@H]1O
5,806,CC(=O)N[C@@H]1[C@@H]([C@@H](O)[C@H](O)CNC(=O)c2ccc(C)cc2)O[C@@](OCc2ccccc2)(C(=O)O)C[C@@H]1O
6,191,CC(=O)N[C@H]1[C@@H]([C@H](O)[C@H](O)CNC(=O)c2ccc(-c3ccccc3)cc2)O[C@@](OCc2ccccc2)(C(=O)O)C[C@@H]1O
7,35,CC(=O)N[C@H]1[C@H]([C@@H](O)[C@H](O)CNC(=O)c2ccc(Cl)cc2Cl)O[C@@](OCc2ccccc2)(C(=O)O)C[C@@H]1O
8,207,CC(=O)N[C@H]1[C@H]([C@@H](O)[C@H](O)CNC(=O)c2ccc(C(F)(F)F)cc2)O[C@@](OCc2ccccc2)(C(=O)O)C[C@@H]1O
9,414,CC(=O)N[C@H]1[C@H]([C@@H](O)[C@H](O)CNC(=O)c2ccc([N+](=O)[O-])cc2)O[C@@](OCc2ccccc2)(C(=O)O)C[C@@H]1O
10,290,COc1ccc(C(=O)NC[C@@H](O)[C@H](O)[C@@H]2O[C@@](OCc3ccccc3)(C(=O)O)C[C@H](O)[C@H]2NC(C)=O)cc1
11,8.6,CCCC(=O)NC[C@@H](O)[C@H](O)[C@@H]1O[C@@](OCc2ccccc2)(C(=O)O)C[C@H](O)[C@H]1NC(C)=O
